“Also recorded” adds a separate entry of the source.

The values below come from publication PMC4368043 (ACS Chemical Neuroscience, 2014).

The subject of one data set is H4 cells. The data set can be described thus: Cell viability assay, thapsigargin as stressor. The class given is cell-based, human. To be noted: 7.5 μM thapsigargin; for EC50: read-out: H4 EC50 ± SEM, cytoprotection, dose-response; for cytoprotective activity against thapsigargin-induced cell death (in words): H4 cells. In short, it runs like this: (§1)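 Cells plated overnight at 37 °C, 5% CO2 in phenol red-free DMEM with 2% FBS (SH-SY5Y 4 × 10^4, H4 2.5 × 10^3 cells/well). Test compound in dose–response for 2 h, then thapsigargin 7.5 μM final for 18 h at 37 °C. Read by MTS absorbance at 490 nm. Viability % = background-subtracted (cell-free medium) relative to DMSO-only, no-thapsigargin wells. EC50 from dose–response curves. ≥3 repeats, mean ± SEM.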

Data set [1] can be described thus: Microsomal stability assay. The class given is in vitro ADME. To be noted: mouse, pooled mouse liver microsomes. In short, it runs like this:
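Pooled mouse liver microsomes (1 μg/μL protein) preincubated 10 min at 37 °C with test compound (4 μM final). Started with NADPH (2 mM final) and incubated 1 h at 37 °C with shaking. Zero-time and end samples quenched in 5:1 acetonitrile:water and centrifuged. Indomethacin added as internal standard. Quantified by triple-quadrupole LC-MS/MS in MRM mode; % remaining at 1 h.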
In general terms: Microsomes from liver hold many membrane-bound enzymes, among them those of drug oxidation.

A further data set relates to SH-SY5Y cells. In words: Cell viability assay, thapsigargin as stressor. To be noted: 7.5 μM thapsigargin; for EC50: read-out: SH-SY5Y EC50 ± SEM, cytoprotection, dose-response; for cytoprotective activity against thapsigargin-induced cell death (in words): SH-SY5Y cells. The class given is cell-based, human. A digest of the protocol:
as §1

Another data set is described as follows: Plasma stability assay. The class given is in vitro ADME. To be noted: male, C57BL/6, mouse. In short, it runs like this: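 Plasma from male C57BL/6 mice, diluted 1:1 with PBS and warmed to 37 °C. Test compound added to 1 μM final and incubated 3 h at 37 °C with shaking. Zero-time and end samples quenched in 5:1 acetonitrile:water and centrifuged. Indomethacin added as internal standard. Quantified by LC-MS/MS in MRM mode; % remaining at 3 h.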

A further data set relates to JNK. The data set can be described thus: Immunoblotting of thapsigargin-induced phospho-JNK in H4 cells. To be noted: compound 25 μM and 5 μM 2 h, then 20 μM thapsigargin 1 h, immunoblot. In kind it is cell-based, human. A digest of the protocol:
(§2)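 H4 cells, 2.5 × 10^6 per 10 cm dish, grown overnight in phenol red-free DMEM with 2% FBS, then serum-starved 2 h. Test compound at 25 or 5 μM for 2 h, then thapsigargin 20 μM for 1 h. Lysed in RIPA buffer with protease and phosphatase inhibitors; protein measured by BCA. 50 μg run on 4–12% Bis-Tris SDS-PAGE and transferred to PVDF. Probed for phospho-p38, p38, phospho-JNK and JNK; HRP secondaries, ECL detection.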
A general note: Immunoblotting shows a protein as a band on a membrane.

The test system of data set [2] is p38 MAPK. In words: Activity of p38 MAPK pathway, H4-CHOP-luciferase reporter cells. In kind it is cell-based, human. In short, it runs like this: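 H4 cells stably carrying pFR-Luc and pFA-CHOP plasmids, 1000 cells/well, grown 24 h in 10% FBS DMEM, then switched to phenol red-free DMEM with 2% FBS. Test compound for 1 h at 37 °C (10 μM with thapsigargin or CDDO-IM; 20 μM with MG132; 50 μM with ionomycin). Read by Steady-Glo luminescence. RLU % = background-subtracted (compound-only wells) relative to inducer-only wells. ≥3 repeats, mean ± SEM, one-way ANOVA.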

For data set [3], the system named is p38 MAPK. The data set can be described thus: Immunoblotting of thapsigargin-induced phospho-p38 MAPK in H4 cells. To be noted: compound 25 μM and 5 μM 2 h, then 20 μM thapsigargin 1 h, immunoblot. The class given is cell-based, human. In short, it runs like this: as §2
Data set [4] has as its system panel of 46 receptors, ion channels, and transporters. In words: NIMH PDSP off-target panel. In kind it is binding.

Turning to `CC1(C)CC(=O)C2=C(C1)Nc1cc(C(F)(F)F)ccc1NC2c1ccc(N2CCCC2)cc1` (centres unmarked) [4ee, 3,3-Dimethyl-11-(4-(pyrrolidin-1-yl)phenyl)-7-(trifluoromethyl)-2,3,4,5,10,11-hexahydro-1H-dibenzo[b,e][1,4]diazepin-1-one], the 50% effective concentration (EC50) came out at 18.8 ± 2.77 µM with H4 cells and 14 ± 0.18 µM in the data set on SH-SY5Y cells. Further, the share remaining at 1 h, 4 μM in data set [1] is 1.8 ± 0.4%. The fraction remaining at 3 h, 1 μM in the data set “Plasma stability assay” was found to be 98.8 ± 3.7%.
For `CC1(C)CC(=O)C2=C(C1)Nc1cc(C(F)(F)F)ccc1NC2c1ccc(N2CCCCC2)cc1` (centres unmarked) [4ff, 3,3-Dimethyl-11-(4-(piperidin-1-yl)phenyl)-7-(trifluoromethyl)-2,3,4,5,10,11-hexahydro-1H-dibenzo[b,e][1,4]diazepin-1-one], the half-maximal effective concentration (EC50) amounted to 19.5 ± 2.15 µM in the data set on H4 cells and 16 ± 0.82 µM with SH-SY5Y cells. For the same molecule, the share remaining at 1 h, 4 μM in data set [1] worked out at 4.7 ± 1.7%. In “Plasma stability assay”, the amount remaining at 3 h, 1 μM is at least 100%.
As for `CCN(CC)c1ccc(C2Nc3ccc(C(=O)c4ccccc4)cc3NC3=C2C(=O)CC(C)(C)C3)cc1` (centres unmarked) [4hh, 7-Benzoyl-11-(4-(diethylamino)phenyl)-3,3-dimethyl-2,3,4,5,10,11-hexahydro-1H-dibenzo[b,e][1,4]diazepin-1-one], the “JNK activity (phosphorylation) in response to thapsigargin” value in the data set with JNK is on record as “significantly reduced”. Also, the “p38 activation initiated by CDDO-IM (CHOP-luciferase RLU)” value in the data set on p38 MAPK [2] (10 μM compound 1 h, CDDO-IM 600 nM 18 h) was “reduced p38 activation”. The “p38 activation initiated by thapsigargin (CHOP-luciferase RLU)” value in the data set on p38 MAPK [2] (10 μM compound 1 h, thapsigargin 20 nM 18 h) is recorded as “reduced p38 activation”. In addition, the “p38 activity stimulated by MG132 (CHOP-luciferase RLU)” value in the data set with p38 MAPK [2] (20 μM compound 1 h, MG132 740 nM 18 h) is reported as “had no effect”. Also, the “p38 activation initiated by ionomycin (CHOP-luciferase RLU)” value in the data set on p38 MAPK [2] (50 μM compound 1 h, ionomycin 120 nM 18 h) was “reduced p38 activation”. Moreover, in the data set with p38 MAPK [2] (H4-CHOP-luciferase reporter cells, inducers that disrupt calcium homeostasis), the “calcium regulator-induced p38 MAPK activation” value was “moderate inhibition; also recorded: inhibits”. Moreover, in the data set with p38 MAPK [3], the “p38 activity (phosphorylation) in response to thapsigargin” value is “significantly reduced”. In data set [1], the share remaining at 1 h, 4 μM was 7.9 ± 6.3%. Further, the “cytoprotective activity against thapsigargin-induced cell death (in words)” value (shortened to “cytoprotective activity”) in the data set on SH-SY5Y cells was “very strong cytoprotective activity”. This molecule gave a share remaining at 3 h, 1 μM in “Plasma stability assay” of at least 100%. Further, the “off-target interactions in PDSP panel” value in data set [4] is recorded as “No significant off-target interactions were detected”.
As for `CC1(C)CC(=O)C2=C(C1)Nc1cc(C(=O)c3ccccc3)ccc1NC2c1ccc(N2CCCCC2)cc1` (centres unmarked) [4jj, 7-Benzoyl-3,3-dimethyl-11-(4-(piperidin-1-yl)phenyl)-2,3,4,5,10,11-hexahydro-1H-dibenzo[b,e][1,4]diazepin-1-one], in data set [1], the fraction remaining at 1 h, 4 μM worked out at 12.9 ± 1.6%. In addition, the fraction remaining at 3 h, 1 μM in the data set “Plasma stability assay” is at least 100%.
Take `CC1(C)CC(=O)C2=C(C1)Nc1cc(C(=O)c3ccccc3)ccc1NC2c1ccc(O)cc1` (centres unmarked) [4ll, 7-Benzoyl-11-(4-hydroxyphenyl)-3,3-dimethyl-2,3,4,5,10,11-hexahydro-1H-dibenzo[b,e] [1,4]diazepin-1-one]: the “cytoprotective activity” value in the data set on H4 cells and in the data set on SH-SY5Y cells was “devoid of cytoprotective activity” in each case.
Turning to `CC1(C)CC(=O)C2=C(C1)Nc1cc(C(=O)c3ccccc3)ccc1NC2c1ccsc1` (centres unmarked) [4mm, 7-Benzoyl-3,3-dimethyl-11-(thiophen-3-yl)-2,3,4,5,10,11-hexahydro-1H-dibenzo[b,e] [1,4]diazepin-1-one], the “JNK activity (phosphorylation) in response to thapsigargin” value with JNK is reported as “had no effect”. Further, the entries for the “cytoprotective activity” value in the data set on H4 cells and in the data set with SH-SY5Y cells were “devoid of cytoprotective activity” and “devoid of cytoprotective activity; also recorded: does not”, respectively. The “p38 activity (phosphorylation) in response to thapsigargin” value in the data set with p38 MAPK [3] is “had no effect”.
`CN(C)c1ccc(C2Nc3ccc(Br)cc3NC3=C2C(=O)CC(C)(C)C3)cc1` (centres unmarked) [4s, 7-Bromo-11-(4-(dimethylamino)phenyl)-3,3-dimethyl-2,3,4,5,10,11-hexahydro-1H-dibenzo [b,e][1,4]diazepin-1-one]: the half-maximal effective concentration (EC50) with H4 cells was determined as 12.9 ± 0.92 µM.
With `CC1(C)CC(=O)C2=C(C1)Nc1cc(Br)ccc1NC2c1ccc(N2CCCC2)cc1` (centres unmarked) [4t, 7-Bromo-3,3-dimethyl-11-(4-(pyrrolidin-1-yl)phenyl)-2,3,4,5,10,11-hexahydro-1H-dibenzo [b,e][1,4]diazepin-1-one], the fraction remaining at 1 h, 4 μM in data set [1] is 0.1 ± 0.1%. Besides, the EC50 with SH-SY5Y cells was found to be 14.6 ± 1.61 µM. In the data set “Plasma stability assay”, this molecule came in with an amount remaining at 3 h, 1 μM of at least 100%.
Regarding `CCCCN(CCCC)c1ccc(C2Nc3ccc(Br)cc3NC3=C2C(=O)CC(C)(C)C3)cc1` (centres unmarked) [4w, 7-Bromo-11-(4-(dibutylamino)phenyl)-3,3-dimethyl-2,3,4,5,10,11-hexahydro-1H-dibenzo [b,e][1,4]diazepin-1-one], the concentration for a half-maximal effect (EC50) in the data set on H4 cells was determined as 13.1 ± 2.53 µM. Also, in the data set on SH-SY5Y cells, the “cytoprotective activity” value is reported as “but not in SH-SY5Y cells”.
For the molecule `CCN(CC)c1ccc(C2Nc3ccc(-c4ccccc4)cc3NC3=C2C(=O)CC(C)(C)C3)cc1` (centres unmarked) [4y, 11-(4-(Diethylamino)phenyl)-3,3-dimethyl-7-phenyl-2,3,4,5,10,11-hexahydro-1H-dibenzo [b,e][1,4]diazepin-1-one], the amount remaining at 1 h, 4 μM in data set [1] stood at 1.8 ± 2.1%. In “Plasma stability assay”, the amount remaining at 3 h, 1 μM is 97.9 ± 5.7%.

As usually defined, the EC50 is the midpoint of the concentration-response curve. A word on the share remaining: it is what is left of the initial amount, in per cent. A low value points to a greater loss.
